Results on nine compounds are retold here after ChEMBL document CHEMBL1649215, “In vitro activities of trioxaquines against Schistosoma mansoni” (2009).

The source made the active and inactive calls. The calls are words filed in the database; no cut-off is given here.

Experiment [1] deals with Schistosoma mansoni. As to the kind of experiment: Antiparasitic activity against Schistosoma mansoni assessed as parasite death at 300 ug/ml. In kind it is functional. The method in brief: (§1)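 Schistosomula (day 21) and adults (day 49) were taken from percutaneously infected Swiss OF1 mice. Compounds were serially diluted in DMSO, with the last step into RPMI containing Tween 80, and worms were exposed across a concentration and time range. Survival was recorded and groups compared by pairwise log-rank tests (α = 1%).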

The subject of experiment [2] is Schistosoma mansoni. As to the kind of experiment: Antiparasitic activity against Schistosoma mansoni adult worm assessed as reduction of body contractility and movement at 50 ug/ml.
In experiment [3] the test system is Schistosoma mansoni. Kind of experiment: Antiparasitic activity against Schistosoma mansoni larva assessed as reduction of body contractility and movement at 5 ug/ml.
In experiment [4] the test system is Schistosoma mansoni. Kind of experiment: Antiparasitic activity against Schistosoma mansoni adult worm assessed as reduction of body contractility and movement at 50 ug/ml. The format is functional, organism-based. In a few lines: (§2)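 Brazilian S. mansoni maintained in Swiss OF1 mice. Schistosomula recovered 21 days after percutaneous infection with 400 cercariae, and adults 49 days after 120 cercariae. Final concentration was 5 µg/ml for larvae and 50 µg/ml for adults, in RPMI/Tween 80/DMSO (1,000/0.95/3.8). Survival was followed over time and compared by pairwise log-rank tests (α = 1%).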

For experiment [5], the system named is Schistosoma mansoni. As to the kind of experiment: Antiparasitic activity against Schistosoma mansoni assessed as parasite death at 5 ug/ml. The format is functional. In a few lines:
as §1

The test system of experiment [6] is Schistosoma mansoni. Kind of experiment: Antiparasitic activity against Schistosoma mansoni larva assessed as reduction of body contractility and movement at 5 ug/ml. The format is functional, organism-based. In a few lines: as §2
Experiment [7] deals with Schistosoma mansoni. Kind of experiment: Antiparasitic activity against Schistosoma mansoni assessed as parasite death at 10 ug/ml. The format is functional. In a few lines: as §1
The subject of experiment [8] is Schistosoma mansoni. As to the kind of experiment: Antiparasitic activity against Schistosoma mansoni adult worm assessed as reduction of body contractility and movement at 50 ug/ml within 7 hrs.
The test system of experiment [9] is Schistosoma mansoni. Kind of experiment: Antiparasitic activity against Schistosoma mansoni larva assessed as reduction of body contractility and movement at 5 ug/ml within 7 hrs. The format is functional, organism-based. In a few lines:
as §2

In experiment [10] the test system is Schistosoma mansoni. Kind of experiment: Antiparasitic activity against Schistosoma mansoni assessed as parasite death at 100 ug/ml. The format is functional. In a few lines:
as §1

In the case of `C[C@H]1[C@H](OC(=O)CCC(=O)O)O[C@@H]2O[C@@]3(C)CC[C@H]4[C@H](C)CC[C@@H]1[C@@]24OO3` [ARTESUNATE], the Activity in experiment [1] came out at 100%.

With `O=C(C1CCCCC1)N1CC(=O)N2CCc3ccccc3C2C1` (stereo unspecified) [PRAZIQUANTEL], the outcome in [2], in experiment [3], in experiment [4] and in experiment [6] was Active. Besides, the Activity in experiment [5] and in experiment [7] was 100% throughout.

As for `CN(C1CCC2(CC1)OCC(C)(C)OO2)[C@H]1CC[C@H](Nc2ccnc3cc(Cl)ccc23)CC1` (stereo partly specified), the result in experiment [8] and in experiment [9] was inactive. The outcome in [2], in experiment [3], in [4] and in experiment [6] was Active.

Regarding `CC1(C)COC2(CCC(N[C@H]3CC[C@H](Nc4ccnc5cc(C(F)(F)F)ccc45)CC3)CC2)OO1` (stereo partly specified), the result in [8], in experiment [2], in experiment [3], in experiment [4] and in [6] was Active.

For `Clc1ccc2c(NCCN3CCC4(CC3)OCC3(CCCCC3)OO4)ccnc2c1`, the result in experiment [8], in [2], in experiment [3], in experiment [4] and in experiment [6] was Active.

Turning to `CO[C@H]1O[C@@H]2O[C@@]3(C)CC[C@H]4[C@H](C)CC[C@@H]([C@H]1C)[C@@]24OO3` [ARTEMETHER], the Activity in [1] is reported as 100%.

For the compound `Clc1ccc2c(N[C@H]3CC[C@H](NC4CCC5(CC4)OCC4(CCCC4)OO5)CC3)ccnc2c1` (stereo partly specified), the result in [8], in experiment [2], in [3], in [4], in [9] and in experiment [6] was Active. The Activity in experiment [5], in experiment [10], in [1] and in experiment [7] was 100% throughout.

For the compound `CC1(C)COC2(CCC(N[C@H]3CC[C@H](Nc4ccnc5cc(Cl)ccc45)CC3)CC2)OO1` (stereo partly specified), the outcome in experiment [8], in experiment [2], in experiment [3], in experiment [4], in [9] and in experiment [6] was Active.

`Clc1ccc2c(NCCN3CCC4(CC3)OCC3(CCCC3)OO4)ccnc2c1`: the result in experiment [8], in [2], in experiment [3], in [4], in experiment [9] and in experiment [6] was Active.
